Measurements taken from PMC2669314 (Journal of medicinal chemistry, 2009).
Read-outs that look alike come from different tables or passages of the source. Blank lines part the entries; values can stand above or below the molecule they belong to. Where a SMILES comes first, the peptide text is derived from it. [ ]: non-standard residue; d: D form. The star is where a group is joined. FITC = O=C1OC2(c3ccc(O)cc3Oc3cc(O)ccc32)c2ccc(NC(=S)*)cc21; pY = N[C@@H](Cc1ccc(OP(=O)(O)O)cc1)C(=O)O; Ahx = NCCCCCC(=O)O

What was measured:
[1] = biological target: FITC-NH-(CH2)2-CO-L-pY-Q-G-L-S-amide; assay: fluorescence polarisation
[2] = biological target: FITC-NH-(CH2)2-CO-pY-Q-G-L-S-amide; assay: fluorescence polarisation
[3] = biological target: FITC-NH-(CH2)3-CO-L-pY-Q-G-L-S-amide; assay: fluorescence polarisation
[4] = biological target: FITC-NH-(CH2)3-CO-pY-Q-G-L-S-amide; assay: fluorescence polarisation
[5] = biological target: FITC-NH-(CH2)4-CO-L-pY-Q-G-L-S-amide; assay: fluorescence polarisation
[6] = biological target: FITC-NH-(CH2)4-CO-pY-Q-G-L-S-amide; assay: fluorescence polarisation
[7] = biological target: FITC-NH-(CH2)5-CO-pY-Q-G-L-S-amide; assay: fluorescence polarisation
[8] = biological target: FITC-pY-Q-G-L-S-amide; assay: fluorescence polarisation
[9] = biological target: T1, Shc SH2 domain protein (UniProt P29353); assay: fluorescence polarisation
T1 sequence: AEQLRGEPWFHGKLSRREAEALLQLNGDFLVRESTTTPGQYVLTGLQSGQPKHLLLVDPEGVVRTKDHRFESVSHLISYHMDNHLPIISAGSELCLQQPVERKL

[10] = biological target: T2, Shc SH2 domain (Homo sapiens, UniProt P29353); assay: Fluorescence anisotropy competition assay using peptide 8 as reference peptide; assay type: binding
T2 sequence (P29353 488-579 limits assumed): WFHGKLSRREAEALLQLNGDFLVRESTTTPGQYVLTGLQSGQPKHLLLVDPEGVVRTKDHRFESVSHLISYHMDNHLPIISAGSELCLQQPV

[11] = biological target: T2, Shc SH2 domain; assay: Steady state; assay type: binding; conditions: for Kd ± s.d.: Table 1, FITC-labelled peptides, n.b. = no binding
In short: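 Direct titration: 5 nM N-terminal fluorescein-labelled peptide in 1× BS with 10% (v/v) DMSO, with Shc protein serially diluted in from a 100 μM starting concentration. Excitation at 485 nm and parallel/perpendicular emission at 535 nm. Kd comes from fitting anisotropy against protein concentration to a single-site quadratic binding model, corrected for the bound/free fluorescence intensity ratio.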

[12] = biological target: T1, Shc SH2 domain protein; assay: fluorescence polarisation; remark: listed apart in the source

Kd [1]: 7.6 µM | Kd [2]: 1.09 µM | Kd [3]: 8.6 µM | Kd [4]: 7.2 µM | Kd [5]: 8.9 µM | Kd [6]: 0.35 µM | Kd [7]: 4.7 µM | Kd [8]: 12.4 µM
Molecule: Shc SH2 domain protein (from UniProt P29353 480-583) (domain or fragment)

Kd ± s.d. [11]: n.b.
Molecule: FITC-NH-(CH2)-CO-pY-Q-G-L-S-amide (YQGLS; not fully specified; FITC-NH-(CH2)-CO- on the N-terminus; phosphotyrosine at 1; C-terminal amide) [compound 5]

IC50 [9]: 112 µM
Molecule: Ac-pY-Q-G-L-S-amide (peptide)

Kd ± s.d. [11]: n.b.
Molecule: FITC-NH-(CH2) -CO-L-pY-Q-G-L-S-amide (LYQGLS; not fully specified; FITC-NH-(CH2)-CO- on the N-terminus; phosphotyrosine at 2; C-terminal amide) [compound 10]

IC50 [12]: 248 µM
B1: Ac-pY-Q-G-L-amide (peptide)
peptide: YQGL
HELM: PEPTIDE1{[ac].[O=C([C@H](Cc1ccc(OP(=O)(O)O)cc1)N[*:1])[*:2]].Q.G.L.[am]}$$$$V2.0
SMILES: CC(=O)N[C@@H](Cc1ccc(OP(=O)(O)O)cc1)C(=O)N[C@@H](CCC(N)=O)C(=O)NCC(=O)N[C@@H](CC(C)C)C(N)=O

Second part, the molecule before the results:

Molecule: Ac-pY-Q-G-L-S-NHR, R = allyl, no N-allyl substitution (peptide 31)
IC50 [9]: 189 µM

Molecule: Ac-pY-Q-G-L-S-NHR, R = homoallyl, no N-allyl substitution (peptide 35)
IC50 [9]: 165 µM

Molecule: CC(=O)NCCCCC(=O)N[C@@H](Cc1ccc(OP(=O)(O)O)cc1)C(=O)N[C@@H](CCC(N)=O)C(=O)NCC(=O)N[C@@H](CC(C)C)C(=O)N[C@@H](CO)C(N)=O [compound 15, Ac-NH-(CH2)4-CO-pY-Q-G-L-S-amide] (HELM PEPTIDE1{[ac].[O=C(CCCCN[*:1])[*:2]].[O=C([C@H](Cc1ccc(OP(=O)(O)O)cc1)N[*:1])[*:2]].Q.G.L.S.[am]}$$$$V2.0)
IC50 [10]: 158 ± 10 µM

Molecule: CC(=O)N[C@@H](Cc1ccc(OP(=O)(O)O)cc1)C(=O)N[C@@H](CCC(N)=O)C(=O)NCC(=O)N[C@@H](CC(C)C)C(=O)N[C@@H](CO)C(N)=O [Ac-pY-Q-G-L-S-amide] (HELM PEPTIDE1{[ac].[O=C([C@H](Cc1ccc(OP(=O)(O)O)cc1)N[*:1])[*:2]].Q.G.L.S.[am]}$$$$V2.0)
IC50 [10]: 112.5 ± 0.7 µM | Shc SH2 domain binding affinity relative to parent Gly-containing peptide 45 ([10]; relative to 45 (IC50 = 248 μM)): approximate doubling of binding affinity

Molecule: CC(C)C[C@H](NC(=O)CNC(=O)[C@H](CCC(N)=O)NC(=O)[C@H](Cc1ccc(OP(=O)(O)O)cc1)NC(=O)[C@H](CC(C)C)NC(=S)Nc1ccc2c(c1)C(=O)OC21c2ccc(O)cc2Oc2cc(O)ccc21)C(=O)N[C@@H](CO)C(N)=O [compound 3, FITC-L-pY-Q-G-L-S-amide] (HELM PEPTIDE1{[O=C1OC2(c3ccc(O)cc3Oc3cc(O)ccc32)c2ccc(NC(=S)[*:2])cc21].L.[O=C([C@H](Cc1ccc(OP(=O)(O)O)cc1)N[*:1])[*:2]].Q.G.L.S.[am]}$$$$V2.0)
Kd ([11]; FITC-containing peptides): complete loss of binding affinity | Kd ± s.d. [11]: n.b. ^b

Molecule: CC(C)C[C@H](NC(=O)CNC(=O)[C@H](CCC(N)=O)NC(=O)[C@H](Cc1ccc(OP(=O)(O)O)cc1)NC(=O)[C@H](CC(C)C)NC(=O)CCCCCNC(=S)Nc1ccc2c(c1)C(=O)OC21c2ccc(O)cc2Oc2cc(O)ccc21)C(=O)N[C@@H](CO)C(N)=O [compound 14, FITC-NH-(CH2)5-CO-L-pY-Q-G-L-S-amide] ({FITC-Ahx}-L[pY]QGLS-NH2)
Kd ± s.d. [11]: n.b.

Molecule: CC(=O)N[C@@H](Cc1ccc(OP(=O)(O)O)cc1)C(=O)N[C@@H](CCC(N)=O)C(=O)NCC(N)=O [Ac-pY-Q-G-amide] (HELM PEPTIDE1{[ac].[O=C([C@H](Cc1ccc(OP(=O)(O)O)cc1)N[*:1])[*:2]].Q.G.[am]}$$$$V2.0)
IC50 [10]: > 500 µM

Molecule: Ac-[pY]QGL-{NH‑allyl} [Ac-pY-Q-G-L-NHR, R = allyl, no N-allyl substitution (peptide 38)]
IC50 [12]: 91 µM
